Experimental data collected from several papers.
Compare with care: the assays were run in different laboratories.

The logP of `N#Cc1[nH]nnc1-c1cccc(-c2cc(F)cc(C(F)(F)F)c2)c1` is reported as 5.2 (potentiometric).
`C=C[C@H]1C[N@]2CC[C@H]1C[C@@H]2C(O)c1ccnc2ccc(OC)cc12` (stereo partly shown) gave a logP of 3.17 (water).
The logP of `CNCc1cc(-c2ccccc2F)n(S(=O)(=O)c2cccnc2)c1` is reported as 2.74.
The logP of `O=C1NN=C(N=Cc2ccccc2)C1=NNn1c(-c2ccccc2)nc2ccccc2c1=O` is reported as 3.39.
`CC(C)N1CCN(Cc2cnc(-c3cc(-c4cccc5[nH]ccc45)cc4[nH]ncc34)o2)CC1` has a logP of 4.01.
With `CC1=NN(CNc2ccccc2[N+](=O)[O-])C(=O)C1=NNn1c(-c2ccccc2)nc2ccccc2c1=O` the logP was 5.08.
For `Clc1cc2c(c3ncccc13)OCN(CCc1ccccc1)C2`, the logP was 4.54.
For `Cc1cc(Cl)cc(S(C)(=O)=O)c1NC(=O)c1cc(Br)nn1-c1ncccc1Cl`, the logP was 4.34 (potentiometric).
With `CC1=NN(CNc2ccc(O)cc2)C(=O)C1=NNn1c(-c2ccccc2)nc2ccccc2c1=O` the logP was 4.19.
For `O=c1[nH]cc(F)c(=O)[nH]1`, the logP was -0.46 (shake flask; water; 24 h).
With `C=CCN1CC[C@]23c4c5ccc(O)c4O[C@H]2[C@@H](OCCOCCOCCOCCOCCOCCOCCOC)CC[C@@]3(O)[C@H]1C5` the logP was 1.43.
With `CCCCC1=NC2(CCCC2)C(=O)N1Cc1ccc(-c2ccccc2S(=O)(=O)Nc2noc(C)c2C)c(COCC)c1` the logP was 4.26.
The logP of `Nc1nc2[nH]cc(CCc3ccc(C(=O)N[C@@H](CCC(=O)O)C(=O)O)cc3)c2c(=O)[nH]1` is reported as -0.842 (water; 24 h).
`CC1=NN(CNc2ccc(C(=O)O)cc2)C(=O)C1=NNn1c(-c2ccccc2)nc2ccccc2c1=O` gave a logP of 4.15.
`CS(=O)(=O)N1CCN(Cc2cc3nc(-c4cccc5[nH]ncc45)nc(N4CCOCC4)c3s2)CC1` gave a logP of 3.22.
With `N#Cc1[nH]nnc1-c1cccc(OCc2cc(C(F)(F)F)ccc2C(F)(F)F)c1` the logP was 5.5 (potentiometric).
